Measured values from ChEMBL document CHEMBL1687848, “In vitro effect of qnrA1, qnrB1, and qnrS1 genes on fluoroquinolone activity against isogenic Escherichia coli isolates with mutations in gyrA and parC” (2011).
≈ marks a conversion by molar mass, not a printed value.

Legend:
Format in all cases: functional
[1] = test system: Escherichia coli; experiment: Antibacterial activity against Escherichia coli ATCC 25922 harboring ParC S80R mutant by broth microdilution method
[2] = test system: Escherichia coli; experiment: Antibacterial activity against qnrA gene expressing Escherichia coli ATCC 25922 harboring GyrA S83L mutant and pBK-QnrA1 by broth microdilution method
[3] = test system: Escherichia coli; experiment: Antibacterial activity against Escherichia coli ATCC 25922 by broth microdilution method
[4] = test system: Escherichia coli; experiment: Antibacterial activity against Escherichia coli ATCC 25922 harboring GyrA S83L mutant by broth microdilution method
[5] = test system: Escherichia coli; experiment: Antibacterial activity against Escherichia coli ATCC 25922 expressing qnrS gene and pBK-QnrS1 assessed as mutant prevention concentration
[6] = test system: Escherichia coli; experiment: Antibacterial activity against Escherichia coli ATCC 25922 harboring GyrA S83L mutant assessed as mutant prevention concentration
[7] = test system: Escherichia coli; experiment: Antibacterial activity against qnrS gene expressing Escherichia coli ATCC 25922 harboring GyrA S83L mutant and pBK-QnrS1 assessed as mutant prevention concentration
[8] = test system: Escherichia coli; experiment: Ratio of mutant prevention concentration to MIC for Escherichia coli ATCC 25922 expressing qnrS gene and pBK-QnrS1
Method in brief: (§1)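 MIC: broth microdilution per CLSI, in duplicate. The ratio is MPC over MIC. Strains are E. coli ATCC 25922 or its GyrA Ser83Leu gene-replacement mutant, with qnr genes on pBK-CMV introduced by electroporation.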

[9] = test system: Escherichia coli; experiment: Ratio of mutant prevention concentration to MIC for qnrB gene expressing Escherichia coli ATCC 25922 harboring GyrA S83L mutant and pBK-QnrB1; method in brief: as §1
[10] = test system: Escherichia coli; experiment: Antibacterial activity against Escherichia coli ATCC 25922 assessed as earliest time required to resistant colonies visible one step below mutant prevention concentration
[11] = test system: Escherichia coli; experiment: Antibacterial activity against qnrB gene expressing Escherichia coli ATCC 25922 harboring GyrA S83L mutant and pBK-QnrB1 assessed as earliest time required to resistant colonies visible one step below mutant prevention concentration
[12] = test system: Escherichia coli; experiment: Antibacterial activity against Escherichia coli ATCC 25922 expressing qnrS gene and pBK-QnrS1 assessed as resistant colonies recovered one step below mutant prevention concentration
Method in brief: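 Resistant colonies recovered from Mueller-Hinton plates one concentration step below the MPC for each fluoroquinolone were retested for MIC. Mutants taken from plated concentrations closest to the MPC had the QRDRs of gyrA and parC analysed.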

Q: With `CCn1cc(C(=O)O)c(=O)c2cc(F)c(N3CCNCC3)cc21` [NORFLOXACIN] as the compound, how does the MBC [1] read?
A: Its MBC is 0.03 µg/mL (≈ 0.0939 µM).

Q: And the MIC [1]?
A: Its MIC is 0.03 µg/mL (≈ 0.0939 µM).

Q: What about the MBC [2] of the same compound?
A: Its MBC is 2 µg/mL (≈ 6.26 µM).

Q: What about the MIC [2] of the same compound?
A: Its MIC is 2 µg/mL (≈ 6.26 µM).

Q: And the MBC [3]?
A: The MBC was 0.03 µg/mL (≈ 0.0939 µM).

Q: And the MIC [3]?
A: The MIC was 0.015 µg/mL (≈ 0.047 µM).

Q: And the MBC [4]?
A: The MBC was 0.5 µg/mL (≈ 1.57 µM).

Q: And the MIC [4]?
A: Its MIC is 0.125 µg/mL (≈ 0.391 µM).

Q: What about the Activity [5] of the same compound?
A: The Activity was 8 µg/mL.

Q: And the Activity [6]?
A: The Activity was 8 µg/mL.

Q: What about the Activity [7] of the same compound?
A: The Activity was 32 µg/mL.

Q: What about the Ratio [8] of the same compound?
A: The Ratio was 16.

Q: And the Ratio [9]?
A: Its Ratio is 16.

Q: And the Time [10]?
A: Its Time is 48 h.

Q: What about the Time [11] of the same compound?
A: The Time was 24 h.

Q: What about the MIC [12] of the same compound?
A: Its MIC is 1 µg/mL (≈ 3.13 µM).
